Screening data deposited in PubChem by several laboratories.
RTF Ca sens act: cardiac RTF calcium sensitivity activators, primary screen, biochemical, IANBD-TnC fluorescence, EC20 calcium; Troponin I, cardiac muscle (Homo sapiens) + Troponin T, cardiac muscle (Homo sapiens) + …; IANBD-labeled TnC RTF fluorescence at EC20 calcium; 0% EC20 calcium, 100% full calcium; activation, % at 7.2 µM; actives 0.24% (n = 340,000);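 active means activation above the mean over all tested compounds plus 3 SD, cut at about 30% in these data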;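 further: rise in fluorescence read as greater calcium sensitivity of cardiac thin filaments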
Efflux pump mplx: inhibitors of Candida efflux pumps in yeast, primary screen, S. cerevisiae, Nile Red, multiplex. S. cerevisiae Candida pump triplex. inhibition, % at 10 µM. actives 0.44% (n = 330,000);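 active means plate passing quality check with inhibition over a set limit, or well fluorescence over plate mean plus 4 SD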;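 further: Nile Red retained in pooled yeast measured as flow cytometry median fluorescence; 0% = buffer negative control and 100% = Enniatin B positive control; higher means more Nile Red kept so more efflux inhibition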
SUMO Mot1 rescue: yeast Mot1-301 growth rescue at high temperature, primary screen, SUMOylation pathway inhibitor project, S. cerevisiae, ATP luminescence, 38.5C; AID 2716, 2010; S. cerevisiae Mot1-301 growth rescue; percent above DMSO median, 100 means doubled; actives 1% (n = 320,000); growth rescue, % at 18.8 µM;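 active means every valid replicate shows activation above 250% relative to neutral control wells; inactive means the rest, any valid replicate at or below 250%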;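 further: OY570 slx delta 5 strain wells were the positive control but not used for scaling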
UCH37 inh: inhibitors of human UCH37 deubiquitinase, primary screen, biochemical, Ub-AMC cleavage, fluorescence; Ubiquitin carboxyl-terminal hydrolase isozyme L5 (Homo sapiens), Q9Y5K5; inhibition, % (no concentration beside the values); actives 0.33% (n = 330,000); AID 588478, 2011; purified proteasome/UCH37;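 active means mean inhibition over replicate wells above about 20%, limit read from the data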;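 further: 0% = compound-free wells with enzyme and 100% = wells lacking proteasome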
Target sequence (Q9Y5K5 whole entry, looked up): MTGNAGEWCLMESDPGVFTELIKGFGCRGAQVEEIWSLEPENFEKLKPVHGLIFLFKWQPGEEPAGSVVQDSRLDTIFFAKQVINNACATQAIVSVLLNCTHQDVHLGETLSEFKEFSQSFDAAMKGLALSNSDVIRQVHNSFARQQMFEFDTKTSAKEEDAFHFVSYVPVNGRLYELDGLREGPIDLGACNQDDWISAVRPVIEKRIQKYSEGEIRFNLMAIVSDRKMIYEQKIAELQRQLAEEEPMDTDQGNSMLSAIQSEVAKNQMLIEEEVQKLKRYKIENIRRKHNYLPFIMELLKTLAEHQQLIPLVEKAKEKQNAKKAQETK
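Material: human UCH37 enzyme supplied as purified proteasome complex. Measure: % inhibition of Ub-AMC cleavage fluorescence. Medium: pH 7.4 Tris-HCl (50 mM) with ovalbumin, ATP-MgCl2, DTT. Times: 30 min preincubation with enzyme, 25 min cleavage at room temperature. Detection: AMC fluorescence intensity at 355/460 nm.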
ARNT-TACC3 inh: disruptors of ARNT/TACC3 protein interaction, primary screen, biochemical, AlphaScreen, single concentration. AlphaScreen His-ARNT PAS-B/GST-TACC3 binding, luminescence; TACC3 fragment carries E629A point mutation. inhibition, % at 9.99 µM. actives 0.66% (n = 390,000);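 active means mean inhibition of replicates at least 50% and at least half of replicates each reaching 50%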;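 further: 0% = complete ARNT plus TACC3 wells and 100% = ARNT alone without TACC3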
RTF Ca sens inh: cardiac RTF calcium sensitivity inhibitors, primary screen, biochemical, IANBD-TnC fluorescence, EC70 calcium; AID 493244, 2011; inhibition, % at 7.15 µM; Troponin I, cardiac muscle (Homo sapiens) + Troponin T, cardiac muscle (Homo sapiens) + …; IANBD-labeled cardiac RTF, Ca2+ fluorescence; actives 0.12% (n = 340,000);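 active means inhibition above the mean inhibition of all tested compounds plus 3 SD, cut at about 17% in these data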;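 further: assay run at fixed EC70 calcium of 1.6 mM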
Yeast cmpd fluor: counter-screen for efflux pump inhibitors: compound fluorescence | shares compounds with Efflux pump mplx | S. cerevisiae AD/pABC3, flow cytometry | fluorescence ratio to DMSO, % at 10 µM | actives 4% (n = 1,700) | AID 588517;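 active means fluorescence ratio to DMSO above its plate's cutoff, the plate mean ratio plus 5 SD, cut at about 210% in these data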;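 further: unstained yeast with no Nile Red so the signal is compound autofluorescence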
CaMdr1 efflux inh: inhibitors of Candida albicans Mdr1 efflux, confirmation, flow cytometry, singleplex, Cherry Pick1 set. S. cerevisiae AD/CaMDR1, Nile Red efflux. shares compounds with Efflux pump mplx. actives 1% (n = 1,700). inhibition, % at 10 µM. AID 588518, 2011; in the data active means inhibition above about 26%;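 further: 0% = DMSO vehicle and 100% = reference inhibitor; higher means more Nile Red retained so more efflux inhibition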
CaCdr2 efflux inh: inhibitors of Candida albicans Cdr2 efflux pump, confirmation, S. cerevisiae AD/CaCDR2, flow cytometry, cherry pick 1, singleplex | shares compounds with Efflux pump mplx | Nile Red retention | Nile Red retention ratio vs DMSO, % at 10 µM | actives 4% (n = 1,700) | AID 588520, 2011; in the data active means Nile Red retention ratio vs DMSO above about 190%;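 further: higher ratio means more blocking of Cdr2 efflux of the dye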
Cdr1 pump inh: inhibitors of Candida albicans Cdr1 efflux pump, confirmation, S. cerevisiae AD/CaCDR1, flow cytometry, cherry pick 1, singleplex; shares compounds with Efflux pump mplx; Nile Red efflux; inhibition, % at 10 µM; actives 1% (n = 1,700);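 active means inhibition above the screen-wide mean plus twice its standard deviation, cut at about 32% in these data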
* hit, by the source's call; nt = not tested or not shown. Sampled rows, rich in hits. Any-hit rate of the full collection: about 2.1%.

SMILES	RTF Ca sens act	Efflux pump mplx	SUMO Mot1 rescue	UCH37 inh	ARNT-TACC3 inh	RTF Ca sens inh	Yeast cmpd fluor	CaMdr1 efflux inh	CaCdr2 efflux inh	Cdr1 pump inh
CCOc1cc(C=NNC(=O)CN2CCOCC2)ccc1OCc1ccc(F)cc1	nt	nt	nt	4.3	nt	nt	nt	nt	nt	nt
CC(C)CCNC(=O)c1onc(CSc2ccccn2)c1C(=O)NCCC(C)C	-7.5	0.6*	3.5	-2.1	-3.7	4.3	103.6	0.0	101.7	-0.2
COc1ccc(C(=O)/C=C2\Sc3ccccc3N2C)cc1	nt	0.0	296.2	-61.6	nt	nt	nt	nt	nt	nt
COc1ccc(S(=O)(=O)N2CCOC2CNC(=O)C(=O)NCc2ccc3c(c2)OCO3)cc1 (centres undefined)	2.7	-0.1	3.3	0.0	-2.5	-0.3	97.8	-0.2	102.2	-0.1
COc1ccc(N2CCN(Cc3nc4c(c(=O)[nH]c(=O)n4C)n3CCCc3ccccc3)CC2)cc1	0.3	13.7*	-2.3	2.4	7.8	-7.5	107.8	0.1	114.3	0.1
O=C(CNC(=O)/C(=C\c1ccccc1)NC(=O)c1ccc(Br)cc1)OCc1ccccc1	7.7	0.3	-20.8	0.6	-1.9	1.4	nt	nt	nt	nt
Cc1ccccc1OCC(=O)NCCc1nc2ccccc2[nH]1	1.0	15.2*	19.6	3.3	-0.3	-23.2	96.1	-0.4	95.4	-0.1
CC(=NNC(=O)Cc1c(C)[nH][nH]c1=O)c1cccc(Br)c1	nt	nt	nt	1.3	nt	nt	nt	nt	nt	nt
O=C(NCc1ccc(F)cc1)c1cccc2c1C(=O)c1ccc(N3CCOCC3)cc1S2(=O)=O	12.0	0.5	-5.6	1.5	19.3	-6.5	nt	nt	nt	nt
CC(=O)Oc1cccc(/C=c2\sc3nc(-c4ccco4)nn3c2=O)c1	0.6	-0.1	30.3	nt	4.9	-0.5	79.0	0.0	89.0	-0.4
CCCOc1ccc(C(=O)Nc2ccc(NC(=O)c3cccs3)cc2)cc1	-4.5	1.7*	10.9	-7.7	-4.1	-7.6	104.7	0.1	116.6	0.1
Cc1nnsc1-c1nnc(SCC(=O)c2ccc(C#N)cc2)n1C1CC1	-3.0	0.6*	106.8	0.1	-14.2	-7.6	106.7	-0.1	107.8	0.0
CCN(CC)C(=O)CSc1nnc(-c2ccncc2)n1N	8.8	5.9*	-14.1	-3.0	2.1	3.8	109.5	0.2	97.7	1.0
Cc1ccnc(NC(=O)c2cccs2)c1	4.8	0.0	-1.3	-0.7	-8.9	0.9	nt	nt	nt	nt
NC1=NC[C@H](Cc2ccccc2)N1CCCCC1CCCCC1	-1.3	1.1*	-28.6	2.0	8.1	-0.9	116.4	0.1	120.8	0.1
COc1cc2c(cc1OC)C1CC(=NO)C(CC(C)C)CN1CC2 (centres undefined)	nt	nt	nt	0.5	nt	nt	nt	nt	nt	nt
CCCOc1ccc(/C=c2\sc3nc(-c4ccco4)nn3c2=O)cc1OCC	2.8	0.1	484.1	nt	2.6	-8.8	96.6	-0.1	89.3	-0.1
COc1ccc(NC(=O)CSc2nnc3ccc(-c4ccccn4)nn23)cc1	2.9	0.1	80.2	0.4	-0.9	-4.2	nt	nt	nt	nt
O=C(NNC(=O)c1cccs1)c1ccc(S(=O)(=O)N2CCCCC2)cc1	4.9	11.4*	-5.5	2.7	-2.8	-20.2	98.2	-0.1	95.6	-0.1
O=C1C2C3C=CC(C4CC34)C2C(=O)N1N=Cc1ccc([N+](=O)[O-])s1 (centres undefined)	nt	nt	nt	1.7	nt	nt	nt	nt	nt	nt
